Results reported in ChEMBL document CHEMBL1145612, “Antagonists of the human adenosine A2A receptor. Part 2: Design and synthesis of 4-arylthieno[3,2-d]pyrimidine derivatives” (Bioorg Med Chem Lett, 2008).
The source made the active and inactive calls. The calls are words filed in the database; no cut-off is given here.

Key:
[1] = biological target: T1, Adenosine receptor A1 (Homo sapiens, UniProt P30542); experiment: Binding affinity at human adenosine A1 receptor
T1 sequence (P30542 whole entry): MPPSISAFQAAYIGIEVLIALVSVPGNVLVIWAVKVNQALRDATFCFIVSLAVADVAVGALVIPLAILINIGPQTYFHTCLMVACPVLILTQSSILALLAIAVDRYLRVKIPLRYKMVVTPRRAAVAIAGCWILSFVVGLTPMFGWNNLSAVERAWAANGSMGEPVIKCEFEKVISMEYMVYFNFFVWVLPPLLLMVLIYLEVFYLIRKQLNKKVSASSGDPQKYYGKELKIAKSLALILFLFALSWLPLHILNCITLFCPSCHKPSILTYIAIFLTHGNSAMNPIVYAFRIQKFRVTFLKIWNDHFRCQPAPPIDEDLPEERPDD

[2] = biological target: T2, Adenosine receptor A2a (Homo sapiens, UniProt P29274); experiment: Agonist activity at human recombinant adenosine A2A receptor expressed in CHO cells assessed as calcium mobilization by FLIPR assay; assay type: functional, cell-based
T2 sequence (P29274 whole entry): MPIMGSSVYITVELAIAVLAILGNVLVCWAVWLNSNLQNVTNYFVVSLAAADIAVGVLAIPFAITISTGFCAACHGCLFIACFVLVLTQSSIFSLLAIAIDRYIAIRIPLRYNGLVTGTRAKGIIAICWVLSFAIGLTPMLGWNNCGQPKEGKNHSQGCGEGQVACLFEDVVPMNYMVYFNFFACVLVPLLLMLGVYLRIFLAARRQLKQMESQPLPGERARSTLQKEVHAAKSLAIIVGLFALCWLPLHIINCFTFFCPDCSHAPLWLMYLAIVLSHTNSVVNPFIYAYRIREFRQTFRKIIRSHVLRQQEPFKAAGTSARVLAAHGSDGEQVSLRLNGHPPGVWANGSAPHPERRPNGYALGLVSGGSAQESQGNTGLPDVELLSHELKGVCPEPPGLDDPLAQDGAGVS

[3] = test system: Mus musculus; experiment: Reversal of haloperidol-induced hypolocomotion in mouse at 30 mg/kg, ip; assay type: functional, organism-based; design: dose 30 mg/kg
How it was run: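 Haloperidol-induced hypolocomotion model in mice. Test compound was given intraperitoneally at 30 mg kg-1, and reversal of the reduced locomotion was assessed.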

[4] = biological target: T2, Adenosine receptor A2a; experiment: Binding affinity at human adenosine A2A receptor
[5] = biological target: T3, Adenosine receptor A2b (Homo sapiens, UniProt P29275); experiment: Binding affinity at human adenosine A2B receptor
T3 sequence (P29275 whole entry): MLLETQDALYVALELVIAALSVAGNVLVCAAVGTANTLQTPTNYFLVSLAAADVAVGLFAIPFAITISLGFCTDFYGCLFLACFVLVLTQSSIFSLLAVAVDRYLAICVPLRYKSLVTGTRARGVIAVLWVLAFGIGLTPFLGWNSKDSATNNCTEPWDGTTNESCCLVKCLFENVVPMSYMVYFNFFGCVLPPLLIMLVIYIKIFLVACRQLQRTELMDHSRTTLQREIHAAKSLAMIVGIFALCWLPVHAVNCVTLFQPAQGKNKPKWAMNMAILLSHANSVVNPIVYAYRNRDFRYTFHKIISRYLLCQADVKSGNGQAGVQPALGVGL

[6] = biological target: T4, Adenosine receptor A3 (Homo sapiens, UniProt P0DMS8); experiment: Binding affinity at human adenosine A3 receptor
T4 sequence (P0DMS8 whole entry): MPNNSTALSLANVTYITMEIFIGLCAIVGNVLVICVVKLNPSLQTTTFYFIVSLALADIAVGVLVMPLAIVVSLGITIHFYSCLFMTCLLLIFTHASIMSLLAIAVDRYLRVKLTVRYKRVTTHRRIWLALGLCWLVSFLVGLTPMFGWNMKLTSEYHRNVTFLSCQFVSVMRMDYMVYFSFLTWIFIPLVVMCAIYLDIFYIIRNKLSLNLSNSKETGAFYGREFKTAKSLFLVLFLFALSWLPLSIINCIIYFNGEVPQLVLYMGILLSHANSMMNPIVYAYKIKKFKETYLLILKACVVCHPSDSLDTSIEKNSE

[7] = test system: Mus musculus; experiment: Reversal of haloperidol-induced hypolocomotion in mouse at 10 mg/kg, sc; assay type: functional, organism-based; design: dose 10 mg/kg

Structure (SMILES) | Ki [1] | EC50 [2] | Ki [4] | Ki [5] | Ki [6] | Activity [3] | Activity [7]
Cc1nc(-c2nc(N(C)C)nc3ccsc23)sc1C | 254 nM | > 10000 nM | 6.6 nM | – | – | inactive | –
Cc1cnc(-c2nc(N(C)C)nc3ccsc23)s1 | 908 nM | > 10000 nM | 5.7 nM | – | – | inactive | –
CN(C)c1nc(-c2ccccn2)c2sccc2n1 | 1590 nM | > 10000 nM | 26 nM | – | – | – | –
Cc1ccc(-c2nc(N(C)C)nc3ccsc23)nc1 | 1260 nM | > 10000 nM | 19 nM | – | – | inactive | –
CN(C)c1nc(-c2nccs2)c2sccc2n1 | 366 nM | > 10000 nM | 2.3 nM | 1560 nM | 1760 nM | Active | –
CN(C)c1nc(-c2cnccn2)c2sccc2n1 | 990 nM | > 10000 nM | 81 nM | – | – | inactive | –
CN(C)c1nc(-c2cc3ccccc3s2)c2sccc2n1 | 1260 nM | > 10000 nM | 1330 nM | – | – | – | –
CC(C)c1nc(-c2nccs2)c2sccc2n1 | 208 nM | > 10000 nM | 1.4 nM | 865 nM | 476 nM | Active | –
c1csc(-c2nc(C3CC3)nc3ccsc23)n1 | 259 nM | – | – | 910 nM | 945 nM | Active | Active
Nc1nc(-c2nccs2)c2sccc2n1 | 675 nM | > 10000 nM | – | – | – | Active | –
CCc1nc(-c2nc(C)cs2)c2sccc2n1 | 413 nM | > 10000 nM | 2.1 nM | – | – | Active | –
Cc1csc(-c2nc(N(C)C)nc3ccsc23)n1 | 303 nM | – | – | – | – | Active | –
CN(C)c1nc(-c2nccn2C)c2sccc2n1 | 1100 nM | > 10000 nM | 14 nM | – | – | inactive | –
CN(C)c1nc(-c2cn[nH]c2)c2sccc2n1 | 5510 nM | > 10000 nM | 3080 nM | – | – | – | –
OC[C@@H]1CCCN1c1nc(-c2nccs2)c2sccc2n1 | 14 nM | – | – | 2480 nM | 456 nM | Active | –
CC(C)(C)c1nc(-c2nccs2)c2sccc2n1 | 240 nM | > 10000 nM | 3.1 nM | – | – | inactive | –
CN(C)c1nc(-c2ncc[nH]2)c2sccc2n1 | 5770 nM | > 10000 nM | 299 nM | – | – | Active | –
CCc1nc(-c2ncc[nH]2)c2sccc2n1 | 5530 nM | > 10000 nM | 142 nM | – | – | Active | –
OC[C@H]1CCCN1c1nc(-c2nccs2)c2sccc2n1 | 250 nM | – | – | – | – | Active | –
CCc1nc(-c2nccs2)c2sccc2n1 | 388 nM | > 10000 nM | 1.6 nM | 721 nM | 1810 nM | Active | –
Clc1nc(-c2nccs2)c2sccc2n1 | 615 nM | > 10000 nM | 20 nM | – | – | – | –
CN(C)c1nc(-c2cccs2)c2sccc2n1 | 1960 nM | > 10000 nM | 55 nM | – | – | inactive | –
CCc1nc(-n2nccn2)c2sccc2n1 | 4940 nM | > 10000 nM | 779 nM | – | – | – | –

Continued, in another order:

Ki [1] | EC50 [2] | Ki [4] | Ki [5] | Ki [6] | Structure (SMILES) | Activity [3] | Activity [7]
375 nM | > 10000 nM | 58 nM | – | – | CCNc1nc(-c2ccco2)c2sccc2n1 | Active | –
2200 nM | > 10000 nM | 60 nM | – | – | CN(C)c1nc(-c2ccco2)c2sccc2n1 | Active | –
3210 nM | > 10000 nM | 30 nM | – | – | CCc1nc(-c2ccco2)c2sccc2n1 | – | –
868 nM | > 10000 nM | 203 nM | – | – | OCCNc1nc(-c2ccco2)c2sccc2n1 | inactive | –
10000 nM | > 10000 nM | 681 nM | – | – | CCc1nc(-c2ccoc2)c2sccc2n1 | – | –
813 nM | > 10000 nM | 154 nM | – | – | CCNc1nc(-c2cccs2)c2sccc2n1 | inactive | –
1270 nM | – | – | – | – | CCc1nc(-c2cccc(C)n2)c2sccc2n1 | inactive | –
568 nM | > 10000 nM | 40 nM | – | – | CNc1nc(-c2ccco2)c2sccc2n1 | Active | –
2040 nM | > 10000 nM | 391 nM | – | – | Clc1nc(-c2cccs2)c2sccc2n1 | inactive | –
1470 nM | > 10000 nM | 69 nM | – | – | CCc1nc(-c2cccs2)c2sccc2n1 | inactive | –
917 nM | > 10000 nM | 13 nM | – | – | CCc1nc(-c2ccccn2)c2sccc2n1 | Active | –
– | > 10000 nM | – | – | – | Nc1nc(-c2ccco2)c2sccc2n1 | Active | –
1590 nM | > 10000 nM | 444 nM | – | – | COc1nc(-c2cccs2)c2sccc2n1 | inactive | –
401 nM | > 10000 nM | 172 nM | – | – | OCCNc1nc(-c2cccs2)c2sccc2n1 | Active | –
3470 nM | > 10000 nM | 748 nM | – | – | CN(C)c1nc(-c2ccoc2)c2sccc2n1 | – | –
57 nM | > 10000 nM | 18 nM | – | – | OCCNc1nc(-c2nccs2)c2sccc2n1 | Active | –
